Results from ChEMBL document CHEMBL1149300, “Novel retinoic acid metabolism blocking agents endowed with multiple biological activities are efficient growth inhibitors of human breast and prostate cancer cells in vitro and a human breast tumor xenograft in nude mice” (J Med Chem, 2004).
Activity calls are given as the source filed them. No cut-off for these calls is given here.

Experiments:
[1] = Inhibition of ATRA hydroxylase in Syrian golden hamster liver microsome assessed ATRA metabolism using [11.12-3H]-ATRA; format: microsomes, Mesocricetus auratus
Outline: (§1)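 Microsomes from male Syrian golden hamster liver, or from T47D cells pretreated with 1 µM ATRA. Incubation in 0.1 M phosphate buffer pH 7.4 with NADPH, MgCl2 and BSA, inhibitor in DMSO; 3 min preincubation at 37 °C, then [11,12-3H]-ATRA for 30 min at 37 °C under oxygen. Ethyl acetate extraction, reverse-phase HPLC with radiometric detection; percent polar metabolites; IC50 from dose-response curves.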

[2] = system: MDA-MB-231; assay: Growth inhibition of human MDA-MB-231 cells after 6 days by MTT assay; format: functional, cell-based; conditions: MDA-MB-231, 144 h
[3] = biological target: T1, Retinoic acid receptor alpha (Homo sapiens, UniProt P10276); assay: Displacement of [11,12-3H]ARTA from RARalpha
T1 sequence (P10276 whole entry): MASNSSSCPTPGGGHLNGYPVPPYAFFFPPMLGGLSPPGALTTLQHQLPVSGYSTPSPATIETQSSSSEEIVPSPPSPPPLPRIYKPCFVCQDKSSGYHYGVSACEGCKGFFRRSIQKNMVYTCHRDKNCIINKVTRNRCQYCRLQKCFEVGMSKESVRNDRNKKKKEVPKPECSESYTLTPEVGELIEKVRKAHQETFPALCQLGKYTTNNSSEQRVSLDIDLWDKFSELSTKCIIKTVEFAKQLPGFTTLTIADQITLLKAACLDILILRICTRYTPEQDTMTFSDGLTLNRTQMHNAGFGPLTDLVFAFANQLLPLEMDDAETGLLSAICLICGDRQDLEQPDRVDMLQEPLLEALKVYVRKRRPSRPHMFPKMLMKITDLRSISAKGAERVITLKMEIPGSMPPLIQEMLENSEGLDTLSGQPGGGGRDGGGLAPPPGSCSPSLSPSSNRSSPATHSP
Outline: (§2)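 Recombinant S-Tag RARα, RARβ or RARγ fusion protein extracts (10-30 µg/mL total protein) in HEPES pH 7.9 binding buffer. Incubated with 1 nM [3H]all-trans-RA and 0-500 nM test compound for 3 h at 27 °C.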

[4] = biological target: T2, Retinoic acid receptor beta (Homo sapiens, UniProt P10826); assay: Displacement of [11,12-3H]ARTA from RARbeta; outline: as §2
T2 sequence (P10826 whole entry): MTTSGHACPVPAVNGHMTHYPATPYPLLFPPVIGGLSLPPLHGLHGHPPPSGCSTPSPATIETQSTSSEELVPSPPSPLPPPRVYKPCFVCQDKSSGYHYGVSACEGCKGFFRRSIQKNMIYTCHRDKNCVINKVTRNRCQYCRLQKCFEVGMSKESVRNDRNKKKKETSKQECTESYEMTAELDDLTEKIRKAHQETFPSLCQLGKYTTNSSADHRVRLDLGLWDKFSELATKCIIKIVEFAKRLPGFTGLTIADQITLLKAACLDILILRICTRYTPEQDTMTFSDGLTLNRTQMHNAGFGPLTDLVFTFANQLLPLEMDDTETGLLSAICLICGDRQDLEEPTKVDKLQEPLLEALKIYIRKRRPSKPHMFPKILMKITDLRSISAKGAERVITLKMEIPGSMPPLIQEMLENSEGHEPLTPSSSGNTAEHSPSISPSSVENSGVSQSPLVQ

[5] = Displacement of [11,12-3H]ARTA from RARgamma; set-up: species or system Homo sapiens
Outline: as §2, with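 “°C. Nonspecific binding measured with a 200-fold excess of unlabeled RA; IC50 from dose-response curves, at least two experiments.” for “°C.”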

[6] = biological target: T3, Cytochrome P450 26A1 (Homo sapiens, UniProt O43174); assay: Inhibition of ATRA-induced CYP26 in human MCF7 cells assessed ATRA as metabolism using [11.12-3H]-ATRA; format: functional, cell-based
T3 sequence (O43174 whole entry): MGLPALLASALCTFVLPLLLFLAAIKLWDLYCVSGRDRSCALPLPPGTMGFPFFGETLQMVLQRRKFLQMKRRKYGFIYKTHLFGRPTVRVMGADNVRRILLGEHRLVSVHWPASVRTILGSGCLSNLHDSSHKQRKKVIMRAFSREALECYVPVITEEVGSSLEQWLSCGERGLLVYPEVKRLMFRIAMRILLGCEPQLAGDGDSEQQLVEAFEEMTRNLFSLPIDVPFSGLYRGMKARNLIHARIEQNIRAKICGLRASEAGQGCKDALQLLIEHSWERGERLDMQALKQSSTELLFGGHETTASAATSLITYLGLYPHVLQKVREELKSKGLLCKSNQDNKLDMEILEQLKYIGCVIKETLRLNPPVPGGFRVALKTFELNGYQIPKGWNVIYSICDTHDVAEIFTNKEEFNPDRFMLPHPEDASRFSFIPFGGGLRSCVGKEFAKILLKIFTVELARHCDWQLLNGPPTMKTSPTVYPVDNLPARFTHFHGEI
Outline: (§3)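 MCF-7 or T47D cells (1 × 10^6 per well) induced with 1 µM ATRA for 12-15 h, washed, then given inhibitor (0.0001-10 µM, ethanol stock) plus 0.001 µM [11,12-3H]-ATRA for 5 h. Media and cells extracted with ethyl acetate; metabolites measured by reverse-phase HPLC with radiometric detection; IC50 from dose-response curves.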

[7] = biological target: T3, Cytochrome P450 26A1; assay: Inhibition of ATRA-induced CYP26 in human T47D cells assessed as ATRA metabolism using [11.12-3H]-ATRA; format: functional, cell-based; outline: as §3
[8] = system: MCF7; assay: Growth inhibition of human MCF7 cells after 6 days by MTT assay; format: functional, cell-based; conditions: MCF7, 144 h
Outline: (§4)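 MCF-7 (IMEM, 5% FBS) or T47D (RPMI 1640, 10% FBS) cells, 1 × 10^4 per well, adhered ~18 h, then exposed to 0.0001-10 µM drug (ethanol) for 6 days with media and drug renewed on day 4. MTT for 2 h, formazan dissolved in DMSO, A540. Triplicate wells, 2-3 experiments; IC50 by nonlinear regression.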

[9] = system: T47D; assay: Growth inhibition of human T47D cells after 6 days by MTT assay; format: functional, cell-based; conditions: 144 h; outline: as §4
[10] = system: LNCaP; assay: Growth inhibition of human LNCaP cells after 6 days by MTT assay; format: functional, cell-based; conditions: 144 h
Outline: (§5)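 LNCaP cells (1 × 10^4) on poly-L-lysine-coated wells, attached 36 h; PC-3 cells (1 × 10^4), uncoated, attached 24 h; both in RPMI 1640. Treated with a concentration range of drug for 6 days, medium changed every 3 days. MTT read-out at 540 nm; IC50 by nonlinear regression from at least two experiments.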

[11] = system: PC-3; assay: Growth inhibition of human PC3 cells after 6 days by MTT assay; format: functional, cell-based; conditions: PC-3, 144 h; outline: as §5
[12] = system: LNCaP; assay: Induction of cell differentiation in human LNCaP cells after 6 days; format: functional, cell-based
Outline: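 LNCaP cells given 1 µM compound, alone or with 1 µM ATRA, for 6 days. Lysates (50 µg) run on 10% SDS-PAGE and Western blotted with anti-cytokeratin 8/18, β-actin as control. ECL detection; band intensity by densitometry taken as the differentiation marker.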

[13] = biological target: T3, Cytochrome P450 26A1; assay: Inhibition of ATRA-induced CYP26 in human T47D cell microsome assessed as ATRA metabolism using [11.12-3H]-ATRA; format: functional, microsomes; outline: as §1
[14] = system: MDA-MB-231; assay: Growth inhibition of human MDA-MB-231 cells up to 10 uM after 6 days by MTT assay; format: functional, cell-based
[15] = system: MCF7; assay: Induction of apoptosis in human MCF7 cells at 1 uM for 6 days by TUNEL assay; format: functional, cell-based
Outline: (§6)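 MCF-7 or T47D cells exposed to 1 µM compound for 6 days, then trypsinized, fixed in 1% paraformaldehyde and stored in 70% ethanol at -20 °C overnight. TdT/BrdUTP labeling (APO-BRDU TUNEL), fluorescein anti-BrdU plus PI/RNase stain; apoptotic cells counted by flow cytometry.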

[16] = system: T47D; assay: Induction of apoptosis in human T47D cells at 1 uM for 6 days by TUNEL assay; format: functional, cell-based; outline: as §6

Structure (SMILES)	IC50 [1]	IC50 [2]	Ki [1]	IC50 [6]	IC50 [7]	other results
COC(=O)/C=C(C)/C=C/C=C(C)/C=C/C1=C(C)C(=N/O)/CCC1(C)C	23 nM					
CC1=C(/C=C/C(C)=C/C=C/C(C)=C/C(=O)Nc2ccc(O)cc2)C(C)(C)CCC1n1ccnc1 (racemic)	43.7 nM	6300 nM	0.35 nM	56 nM	24 nM	IC50 [8]: 610 nM; IC50 [9]: 570 nM; IC50 [10]: 9000 nM; IC50 [11]: 1500 nM
CC1=C(/C=C/C(C)=C/C=C/C(C)=C/C(=O)n2ccnc2)C(C)(C)CCC1n1ccnc1 (racemic)	0.05 nM		62 nM	24.7 nM	10 nM	Activity [12]: Active; IC50 [13]: 5.2 nM; IC50 [8]: 130 nM; IC50 [9]: 9 nM; Activity [14]: inactive; IC50 [10]: 10000 nM; IC50 [11]: 5800 nM; Activity [15]: Active; Activity [16]: Active
COC(=O)/C=C(C)/C=C/C=C(C)/C=C/C1=C(C)C(n2cnnc2)CCC1(C)C (racemic)	21.7 nM					
COC(=O)/C=C(C)/C=C/C=C(C)/C=C/C1=C(C)C(n2ccnc2)CCC1(C)C (racemic)	0.009 nM	7500 nM	46 nM	200 nM	215 nM	IC50 [13]: 40 nM
CC1=C(/C=C/C(C)=C/C=C/C(C)=C\C(=O)Nc2ccc(O)cc2)C(C)(C)CCC1n1ccnc1 (racemic)	76.7 nM		0.78 nM			

The next lines start with results.

IC50 [1]	IC50 [2]	Ki [1]	IC50 [6]	IC50 [7]	Structure (SMILES)	other results
61.2 nM	7000 nM				CC1=C(/C=C/C(C)=C/C=C/C(C)=C/C(=O)n2ccnc2)C(C)(C)CCC1	IC50 [3]: > 1000 nM; IC50 [4]: 500 nM; IC50 [5]: 500 nM
51.7 nM					CC1=C(/C=C/C(C)=C/C=C/C(C)=C/C(=O)n2cncn2)C(C)(C)CCC1	IC50 [3]: 20 nM; IC50 [4]: 90 nM; IC50 [5]: 80 nM
57.5 nM					CC1=C(/C=C/C(C)=C/C=C/C(C)=C\C(=O)n2ccnc2)C(C)(C)CCC1n1ccnc1 (racemic)	
